Results of several laboratories.
Compare with care: the assays were run in different laboratories.
Cell line: HepG2
Effect on: cell growth or viability

Cc1cc(=O)oc2ccc(-c3cc(-c4cccs4)nc(N)n3)c(O)c12  inhibition (MTT; 32 µg/mL; 72 h): 14%
Cc1cccc(/C=N/NC(=O)c2ccc(Nc3cc(C)nc4c(O)cccc34)cc2)n1  inhibition (MTT; 20 µM): 45.4%
Cc1cc(=O)oc2ccc(-c3cc(-c4ccc(Br)cc4)nc(N)n3)c(O)c12  inhibition (MTT; 2 µg/mL; 72 h): 0%
O=C(CN1C(=O)/C(=C/c2ccc(Cl)cc2)SC1=S)Nc1ccccc1  inhibition (MTT; 10 µM): 21.2%
CCCCCCCCCCCCCCCCOP(=O)([O-])OCC[N+](C)(C)C  inhibition (MTS; 20 µM; 24 h): 37.9%
Cc1ccc(-c2cc(-c3ccc4oc(=O)cc(C)c4c3O)nc(N)n2)cc1  inhibition (MTT; 2 µg/mL; 72 h): 0%
CCOC(=O)c1c(C)ncn1CC(c1cn(C)c2ccc([N+](=O)[O-])cc12)c1cn(C)c2ccc([N+](=O)[O-])cc12  inhibition (MTS; 20 µM; 24 h): 10.2%
O=C(CN1C(=O)/C(=C/c2cccc(F)c2)SC1=S)Nc1ccccc1  inhibition (MTT; 10 µM): 7.27%
Cc1cc(Nc2ccc(C(=O)N/N=C/C3CCCCC3)cc2)c2cccc(O)c2n1  inhibition (MTT; 20 µM): 45.4%
O=C(CN1C(=O)/C(=C/c2cccs2)SC1=S)Nc1ccccc1  inhibition (MTT; 10 µM): 11.8%
Cc1cc(Nc2ccc(C(=O)N/N=C/c3ccc[nH]3)cc2)c2cccc(O)c2n1  inhibition (MTT; 20 µM): 43.9%
O=C(CN1C(=O)/C(=C/c2ccc(Cl)cc2Cl)SC1=S)Nc1ccccc1  inhibition (MTT; 10 µM): 8.03%
Cc1cc(Nc2ccc(C(=O)N/N=C/c3ccnc(Cl)c3)cc2)c2cccc(O)c2n1  inhibition (MTT; 20 µM): 42.4%
Cc1cc(=O)oc2ccc(-c3cc(-c4cccc(Cl)c4)nc(N)n3)c(O)c12  inhibition (MTT; 8 µg/mL; 72 h): 0%
CCOc1ccc(/C=C2\SC(=S)N(CC(=O)Nc3ccccc3)C2=O)cc1  inhibition (MTT; 10 µM): 34.3%
COc1ccc(/C=N/NC(=O)c2ccc(Nc3cc(C)nc4c(O)cccc34)cc2)cc1O  inhibition (MTT; 20 µM): 34.6%
O=C(CN1C(=O)/C(=C/c2ccc(C(F)(F)F)cc2)SC1=S)Nc1ccccc1  inhibition (MTT; 10 µM): 11.2%
Cc1cc(Nc2ccc(C(=O)N/N=C/c3cccc(Oc4ccccc4)c3)cc2)c2cccc(O)c2n1  inhibition (MTT; 20 µM): 51.7%
